ChEMBL document CHEMBL1148730, “Design of noncompetitive interleukin-8 inhibitors acting on CXCR1 and CXCR2” (J Med Chem, 2007)

How the values were obtained:
Assay type in all cases: functional
[1] = Inhibition of CXCL1-induced cell migration in human PMN cells at 0.01 uM by chemotaxis assay
How it was run: (§1)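 Human PMNs from normal-donor buffy coats (dextran sedimentation, hypotonic lysis; 95% purity, >95% viability). Cells at 1.5-3 × 10⁶/mL preincubated 15 min at 37 °C with vehicle or compound, then seeded in triplicate in the upper well of a 48-well micro-chemotaxis chamber. Lower well held CXCL8 1 nM or CXCL1 10 nM. Chamber ran 45 min at 37 °C in 5% CO₂; filters were fixed and stained, and five 100× fields per well were counted.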

[2] = Inhibition of CXCL8-induced cell migration in human PMN cells at 0.01 uM by chemotaxis assay; how it was run: as §1
[3] = Inhibition of CXCL8-induced cell migration in human PMN cells at 1 nM chemotaxis assay; how it was run: as §1
[4] = system: Macrophage; assay: Inhibition of the LPS-induced PGE2 production in human macrophages at 10 uM
[5] = Inhibition of CXCL1-induced cell migration human PMN cells at 0.1 uM chemotaxis assay; how it was run: as §1

Row | SMILES | inhibition at 0.01 µM [1] | inhibition at 0.01 µM [2] | other results
1 | CC(C(=O)O)c1cccc(C(=O)C2CCCC2)c1 (centres undefined) | 2% | -5% | –
2 | CC(C(=O)O)c1ccc(NS(=O)(=O)C(C)C)cc1 (centres undefined) | – | 44% | –
3 | CC(C)NC(=O)[C@H](C)c1ccc(OS(=O)(=O)C(F)(F)F)cc1 | 72% | – | Inhibition [3]: 50%
4 | CC(C)S(=O)(=O)NC(=O)[C@H](C)c1ccc(OS(=O)(=O)C(F)(F)F)cc1 | 15% | 60% | –
5 | CC(C(=O)O)c1ccc(Cc2ccccc2)cc1 (centres undefined) | 35% | 1% | –
6 | CC(C(=O)O)c1cccc(S(=O)(=O)c2ccccc2)c1 (centres undefined) | – | 9% | –
7 | C[C@@H](C(N)=O)c1ccc(OS(=O)(=O)C(F)(F)F)cc1 | 58% | 60% | –
8 | C[C@@H](C(=O)NS(=O)(=O)c1ccccc1Cl)c1ccc(OS(=O)(=O)C(F)(F)F)cc1 | – | 18% | –
9 | C[C@@H](C(=O)NS(C)(=O)=O)c1ccc(OS(=O)(=O)C(F)(F)F)cc1 [LADARIXIN] | 61% | 60% | –
10 | CC(C(=O)O)c1cccc(C(C)c2ccccc2)c1 (centres undefined) | 45% | 55% | –
11 | CC(O)c1cccc(C(C)C(=O)O)c1 (centres undefined) | 40% | 43% | –
12 | CC(C)C(=O)c1cccc(C(C)C(=O)O)c1 (centres undefined) | – | 20% | –
13 | CC(C(=O)O)c1cccc(C(O)c2ccccc2)c1 (centres undefined) [2-{3-[HYDROXY(PHENYL)METHYL]PHENYL}PROPANOIC ACID] | 40% | 31% | –
14 | Cc1ccc(S(=O)(=O)Oc2ccc(C(C)C(=O)O)cc2)cc1 (centres undefined) | 65% | 49% | –
15 | CC(C(=O)O)c1cccc(C(=O)c2ccco2)c1 (centres undefined) | – | -3% | –
16 | CC(C)c1ccc(C(C)C(=O)O)cc1 (centres undefined) | – | 15% | –
17 | C[C@@H](C(=O)NC1CCCC1)c1ccc(OS(=O)(=O)C(F)(F)F)cc1 | – | 0% | –
18 | CC(Cc1cccc(C(C)C(=O)O)c1)c1ccccc1 (centres undefined) | – | 0% | –
19 | CC(C(=O)O)c1cccc(C(=O)c2nccs2)c1 (centres undefined) | 48% | 63% | –
20 | C[C@@H](C(=O)NO)c1ccc(OS(=O)(=O)C(F)(F)F)cc1 | 50% | 48% | –

Row | SMILES | inhibition at 0.01 µM [1] | inhibition at 0.01 µM [2] | other results
21 | C[C@@H](C(=O)Nc1ncco1)c1ccc(OS(=O)(=O)C(F)(F)F)cc1 | 48% | 50% | –
22 | C[C@@H](C(=O)O)c1ccc(OS(=O)(=O)C(F)(F)F)cc1 | 65% | 68% | inhibition at 10 µM [4]: 17%
23 | CC(C(=O)O)c1ccc(OS(=O)(=O)c2ccccc2)cc1 (centres undefined) | 54% | 55% | –
24 | CC(C(=O)O)c1cccc(C(=O)c2cccs2)c1 (centres undefined) | 50% | 51% | –
25 | CC(C(=O)O)c1ccc(C2CCCCC2)cc1 (centres undefined) [HEXAPROFEN] | – | 10% | –
26 | CC(C)c1cccc(C(C)C(=O)O)c1 (centres undefined) | 55% | 62% | –
27 | CC(C(=O)O)c1ccc(CC2CCC2)cc1 (centres undefined) | 59% | 55% | –
28 | CC(C(=O)O)c1cccc(C(C)(O)c2ccccc2)c1 (centres undefined) | – | 0% | –
29 | CC(C(=O)O)c1ccc(C(C)(C)C)cc1 (centres undefined) | – | 6% | –
30 | CC(C(=O)O)c1ccc(-c2cccs2)cc1 (centres undefined) | – | 11% | –
31 | C/C=C/c1cccc(C(C)C(=O)O)c1 (centres undefined) | – | -1% | –
32 | C/C=C/c1ccc(C(C)C(=O)O)cc1 (centres undefined) | – | 11% | –
33 | C[C@@H](C(=O)NS(=O)(=O)C(F)(F)F)c1ccc(OS(=O)(=O)C(F)(F)F)cc1 | – | -4% | –
34 | C[C@@H](C(=O)Nc1nc(C(F)(F)F)cs1)c1ccc(OS(=O)(=O)C(F)(F)F)cc1 | 60% | 64% | –
35 | CCc1ccccc1S(=O)(=O)Nc1ccc(C(C)C(=O)O)cc1 (centres undefined) | 80% | 47% | –
36 | CC(C(=O)O)c1ccc(N2Cc3ccccc3C2=O)cc1 (centres undefined) [INDOPROFEN] | – | 50% | Inhibition [5]: 40%
37 | C[C@@H](C(=O)Nc1nccs1)c1ccc(OS(=O)(=O)C(F)(F)F)cc1 | 56% | 57% | –
38 | CC(C(=O)O)c1ccc(OC(=O)c2ccccc2)cc1 (centres undefined) | – | 32% | –
39 | C[C@@H](C(=O)O)c1cccc(C(=O)c2ccccc2)c1 [R-KETOPROFEN] | 61% | 64% | –
40 | C[C@@H](C(=O)Nc1ccccc1)c1ccc(OS(=O)(=O)C(F)(F)F)cc1 | – | 10% | –
